Activity calls are given as the source filed them. The rule behind the calls is not given here.

What is called IC50 is the point on the concentration scale where inhibition reaches its midpoint. The low end stands for inhibition by little substance, the high end for a need for much substance.

For series [1], the system named is NCI-H460. The series can be described thus: Cytotoxicity against human NCI-H460 cells by MTT assay. It is filed as functional, cell-based. The procedure, abridged: (§1)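 Cells were exposed to samples dissolved in DMSO for 72 h in RPMI-1640 medium with 10% fetal bovine serum. Inhibition of proliferation was read by the tetrazolium-based colorimetric MTT viability assay. The panel comprised NCI-H460 lung, MCF-7 breast, SF-268 glioma and MIA Pa Ca-2 pancreatic carcinoma lines, plus normal primary WI-38 fibroblasts.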
In general terms: Formazan colour is commonly taken as a measure of viable cells.

A short description of series [2]: Cytotoxicity against human WI38 cells. In kind it is cell-based. The note with it: WI-38. The procedure, abridged: as §1
In series [3] the test system is MIA PaCa-2. Kind of series: Cytotoxicity against human MIAPaCa2 cells. It is filed as functional, cell-based. The procedure, abridged:
as §1

In series [4] the test system is MCF7. Kind of series: Cytotoxicity against human MCF7 cells by MTT assay. In kind it is functional, cell-based. The procedure, abridged:
as §1

The subject of series [5] is SF-268. Kind of series: Cytotoxicity against human SF268 cells. In kind it is functional, cell-based. The procedure, abridged: as §1
Series [6] has as its system NCI-H460. Kind of series: Cytotoxicity against human NCI-H460 cells at 10 ug/mL by MTT assay. In kind it is functional, cell-based.
The subject of series [7] is SF-268. Kind of series: Cytotoxicity against human SF268 cells at 10 ug/mL. In kind it is functional, cell-based.
Series [8] concerns MCF7. Kind of series: Cytotoxicity against human MCF7 cells at 10 ug/mL by MTT assay. It is filed as functional, cell-based.
The test system of series [9] is MIA PaCa-2. The series can be described thus: Cytotoxicity against human MIAPaCa2 cells at 10 ug/mL. In kind it is functional, cell-based.
A short description of series [10]: Cytotoxicity against human WI38 cells at 10 ug/mL. It is filed as cell-based. The note with it: wi-38.

Turning to `COc1cccc2c1C(=O)c1c(O)c3c(c(O)c1C2=O)C[C@@](O)(C(=O)CO)C[C@@H]3O[C@H]1C[C@H](N)[C@H](O)[C@H](C)O1` [DOXORUBICIN], the IC50 in series [1] was determined as 0.01 µM; in series [2], 0.3 µM.

As for `C/C=C/C(=O)COC(=O)c1c(C)cc(O)cc1O` [GLOBOSUMONE A], the IC50 in [1] is 6.5 µM; in series [3], 10.6 µM; in [4] it was 21.3 µM; in [2], 13 µM; in [5], 8.8 µM.

Consider `Cc1cc(O)cc(O)c1C(=O)OCC(=O)C[C@H](C)O` [GLOBOSUMONE B], for which the IC50 in series [1] came out at 24.8 µM; in series [3], 30.2 µM; in [4], 21.9 µM; in series [2] it was 14.2 µM; in [5] it was 29.1 µM.

`Cc1cc(O)cc(O)c1C(=O)OCC(=O)[C@@H](O)[C@H](C)O` [GLOBOSUMONE C]: the outcome in series [6], in series [7], in series [8] and in series [9] was inactive. Moreover, the Activity entry in [10] is reported as “Not Active”.

Turning to `Cc1cc(O)cc(O)c1C(=O)O` [ORSELLINIC ACID], the outcome in [6], in [7], in [8] and in [9] was inactive. Besides, the Activity entry in series [10] was “Not Active”.

For `C/C=C/C1OC2=C(C(=O)C[C@H](C)O2)C(=O)[C@@H]1O` (some centres not stated) [TRICHODION], the result in series [6], in series [7], in series [8] and in series [9] was inactive. Further, the Activity entry in series [10] is “Not Active”.

For the origin of these results see ChEMBL document CHEMBL1158761, “Globosumones A-C, cytotoxic orsellinic acid esters from the Sonoran desert endophytic fungus Chaetomium globosum” (J Nat Prod, 2005).
